Values joined by “and” are separate entries in the source; they are usually repeats but may differ in a detail not shown here. Equal entries are not always repeated.
Tests used:
[1] = system: auricular draining lymph nodes (dLNs); assay: Draining lymph node phenotyping by flow cytometry after 28-day dermal exposure; assay type: in vivo, B6C3F1 mice; conditions: 28 days
Method in brief: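 Female B6C3F1 mice (5/group) received 25 μl/ear daily to the dorsal ears in acetone. About 24 h after the last dose, tissues went into RPMI: both auricular dLNs, half spleen and one ear pinna. Single-cell suspensions were acquired on an LSR II, with populations gated per supplemental strategy and FMO gating controls. Results are mean ± SE, n=5, by one-way ANOVA.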

ear pinna [2] = assay: Ear; assay type: in vivo, B6C3F1 mice; conditions: dermal, 28 days, mice affected of 5
Method in brief: (§1)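 Female B6C3F1 mice (5/group) received 25 μl/ear on the dorsal ear surfaces daily, with acetone as vehicle. Tissues were formalin-fixed about 24 h after the last dose: liver remainder, half spleen, right kidney and half ear pinna. Sections were paraffin-embedded, cut at 5 μm and stained with H&E. A veterinary pathologist read them per STP guideline and graded 1 (minimal) to 5 (severe) by extent.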

kidney, spleen = assay: Kidney and spleen histopathology after 28-day dermal exposure; assay type: in vivo, B6C3F1 mice; conditions: 1.25–5%, 28 days, data not shown
Method in brief: as §1

[3] = PFAS concentration in pooled urine; assay type: in vivo, B6C3F1 mice; conditions: 5%, dermal, 28 days; 5 pooled samples
Method in brief: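 Urine was caught in a weigh boat as it was excreted during CO2 euthanasia, about 24 h after the final daily ear dose (25 μl/ear, acetone vehicle; female B6C3F1 mice). The 5 mice per group were pooled, with variable volume. Samples underwent solid-phase extraction and LC/MS/MS, as linear isomer for short-chain analytes and linear plus branched for the comparator. Each group gave a single value without statistics.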

B6C3F1 mice = assay: Serum chemistries after 28-day dermal exposure; assay type: in vivo; conditions: 28 days
Method in brief: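 Female B6C3F1 mice received daily dorsal ear application (25 μl/ear, acetone vehicle). About 24 h after the last dose, blood was taken by cardiac puncture. Serum was separated by centrifugation and stored at −20 °C. ALKP, BUN, glucose and cholesterol were read on a Catalyst DX analyzer. Data are mean ± SE of 4–5 mice, ANOVA with Dunnett's; ALKP was also tested by linear regression (p < 0.05).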

ear pinna [4] = assay: Skin; assay type: in vivo, B6C3F1 mice; conditions: dermal, 28 days
Method in brief: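 Dosing was daily topical to both dorsal ears (25 μl/ear, acetone vehicle) in female B6C3F1 mice. Liver caudate lobe or half ear pinna was stored in RNAlater and homogenized in RLT buffer. RNA was isolated on RNeasy columns with DNase, and 1–2 μg was reverse-transcribed. TaqMan real-time PCR was read as 2−ΔΔCT vs vehicle, normalized to β-actin. Statistics: ANOVA/Dunnett's, or Kruskal-Wallis/Dunn's for unequal variance.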

O=C(O)C(F)(F)C(F)(F)C(F)(F)C(F)(F)C(F)(F)C(F)(F)F [PFHpA, Perfluoroheptanoic acid]
dLN B-cells cell number ([1]; 1.25%): 5.40 ± 0.44 × 10^5
dLN B-cells frequency ([1]; 1.25%): 13.44 ± 1.00%
dLN CD4^+ cell number ([1]; 1.25%): 1.77 ± 0.17 × 10^6
dLN CD4^+ frequency ([1]; 1.25%): 43.44 ± 1.00%
dLN CD8^+ cell number ([1]; 1.25%): 11.50 ± 0.97 × 10^5
dLN CD8^+ frequency ([1]; 1.25%): 28.26 ± 0.62%
dLN CD11b+ cell number ([1]; 1.25%): 3.18 ± 0.81 × 10^4
dLN CD11b+ frequency ([1]; 1.25%): 0.74 ± 0.16%
dLN CD86 B-cells ([1]; 1.25%): 851.20 ± 55.68 MFI
dLN CD86 DCs ([1]; 1.25%): 22.90 ± 1.99 MFI x 10^2
dLN Dendritic Cells cell number ([1]; 1.25%): 15.60 ± 6.03 × 10^4
dLN Dendritic Cells frequency ([1]; 1.25%): 4.23 ± 1.95%
dLN Eosinophils cell number ([1]; 1.25%): 7.53 ± 1.81 × 10^2
dLN MHCII B-cells ([1]; 1.25%): 33.30 ± 3.62 MFI × 10^2
dLN NK cell number ([1]; 1.25%): 1.84 ± 0.21 × 10^4
dLN NK frequency ([1]; 1.25%): 0.45 ± 0.03 %
dLN Neutrophils cell number ([1]; 1.25%): 8.55 ± 1.38 × 10^2
dLN Total Cellularity ([1]; 1.25%): 4.05 ± 0.31 × 10^6
dLN B-cells cell number ([1]; 2.5%): 8.69 ± 0.16 × 10^5
dLN B-cells frequency ([1]; 2.5%): 14.86 ± 0.84%
dLN CD4^+ cell number ([1]; 2.5%): 2.47 ± 0.44 × 10^6
dLN CD4^+ frequency ([1]; 2.5%): 41.54 ± 0.58%
dLN CD8^+ cell number ([1]; 2.5%): 17.20 ± 3.10 × 10^5
dLN CD8^+ frequency ([1]; 2.5%): 28.6 ± 0.62%
dLN CD11b+ cell number ([1]; 2.5%): 6.87 ± 1.47 × 10^4
dLN CD11b+ frequency ([1]; 2.5%): 1.09 ± 0.09%
dLN CD86 B-cells ([1]; 2.5%): 908.40 ± 44.09 MFI
dLN CD86 DCs ([1]; 2.5%): 25.10 ± 0.72 MFI x 10^2
dLN Dendritic Cells cell number ([1]; 2.5%): 9.50 ± 1.42 × 10^4
dLN Dendritic Cells frequency ([1]; 2.5%): 1.70 ± 0.17%
dLN Eosinophils cell number ([1]; 2.5%): 20.40 ± 3.85 × 10^2
dLN MHCII B-cells ([1]; 2.5%): 44.30 ± 4.02 MFI × 10^2
dLN NK cell number ([1]; 2.5%): 3.23 ± 0.68 × 10^4
dLN NK frequency ([1]; 2.5%): 0.53 ± 0.03%
dLN Neutrophils cell number ([1]; 2.5%): 9.51 ± 1.88 × 10^2
dLN Total Cellularity ([1]; 2.5%): 5.97 ± 1.06 × 10^6
dLN B-cells cell number ([1]; 5%): 11.50 ± 1.39 × 10^5
dLN B-cells frequency ([1]; 5%): 14.70 ± 0.13%
dLN CD4^+ cell number ([1]; 5%): 3.03 ± 0.31 × 10^6
dLN CD4^+ frequency ([1]; 5%): 39.24 ± 0.83 %
dLN CD8^+ cell number ([1]; 5%): 22.10 ± 2.59 × 10^5
dLN CD8^+ frequency ([1]; 5%): 28.36 ± 0.20%
dLN CD11b+ cell number ([1]; 5%): 13.40 ± 1.96 × 10^4
dLN CD11b+ frequency ([1]; 5%): 1.69 ± 0.10 %
dLN CD86 B-cells ([1]; 5%): 879.80 ± 40.32 MFI
dLN CD86 DCs ([1]; 5%): 28.50 ± 0.78 MFI x 10^2
dLN Dendritic Cells cell number ([1]; 5%): 18.20 ± 3.38 × 10^4
dLN Dendritic Cells frequency ([1]; 5%): 2.28 ± 0.20%
dLN Eosinophils cell number ([1]; 5%): 22.80 ± 6.04 × 10^2
dLN MHCII B-cells ([1]; 5%): 43.10 ± 1.85 MFI × 10^2
dLN MHCII DCs ([1]; 5%): 58.90 ± 2.65 MFI × IQ^2
dLN NK cell number ([1]; 5%): 4.78 ± 0.67 × 10^4
dLN NK frequency ([1]; 5%): 0.61 ± 0.04%
dLN Total Cellularity ([1]; 5%): 7.78 ± 0.90 × 10^6
Ear: Degeneration/regeneration, cartilage, focal, Mild (incidence) (ear pinna [2]; 1.25%): 0
Ear: Fibrosis, dermis, focal, Minimal (incidence) (ear pinna [2]; 1.25%): 0
Ear: Hyperkeratosis, epidermis, focal, Mild (incidence) (ear pinna [2]; 1.25%): 0
Ear: Hyperkeratosis, epidermis, focal, Minimal (incidence) (ear pinna [2]; 1.25%): 0
Ear: Hyperplasia, epidermis, focal, Mild (incidence) (ear pinna [2]; 1.25%): 0
Ear: Hyperplasia, epidermis, focal, Minimal (incidence) (ear pinna [2]; 1.25%): 0
Ear: Inflammation, mixed cell, dermis, Minimal (incidence) (ear pinna [2]; 1.25%): 0
Ear: Inflammation, mononuclear cell, dermis, Minimal (incidence) (ear pinna [2]; 1.25%): 0
Ear: Necrosis, epidermis, multifocal, Minimal (incidence) (ear pinna [2]; 1.25%): 0
Ear: Degeneration/regeneration, cartilage, focal, Mild (incidence) (ear pinna [2]; 2.5%): 0
Ear: Fibrosis, dermis, focal, Minimal (incidence) (ear pinna [2]; 2.5%): 0
Ear: Hyperkeratosis, epidermis, focal, Mild (incidence) (ear pinna [2]; 2.5%): 0
Ear: Hyperkeratosis, epidermis, focal, Minimal (incidence) (ear pinna [2]; 2.5%): 0
Ear: Hyperplasia, epidermis, focal, Mild (incidence) (ear pinna [2]; 2.5%): 0
Ear: Hyperplasia, epidermis, focal, Minimal (incidence) (ear pinna [2]; 2.5%): 2/5 and 2
Ear: Inflammation, mixed cell, dermis, Minimal (incidence) (ear pinna [2]; 2.5%): 0
Ear: Inflammation, mononuclear cell, dermis, Minimal (incidence) (ear pinna [2]; 2.5%): 0
Ear: Necrosis, epidermis, multifocal, Minimal (incidence) (ear pinna [2]; 2.5%): 0
Ear: Fibrosis, dermis, focal, Minimal (incidence) (ear pinna [2]; 5%): 0
Ear: Hyperkeratosis, epidermis, focal, Mild (incidence) (ear pinna [2]; 5%): 0
Ear: Hyperkeratosis, epidermis, focal, Minimal (incidence) (ear pinna [2]; 5%): 4/5 and 4
Ear: Hyperplasia, epidermis, focal, Mild (incidence) (ear pinna [2]; 5%): 1/4 and 1
Ear: Hyperplasia, epidermis, focal, Minimal (incidence) (ear pinna [2]; 5%): 4/5 and 4
Ear: Inflammation, mixed cell, dermis, Minimal (incidence) (ear pinna [2]; 5%): 1
Ear: Inflammation, mononuclear cell, dermis, Minimal (incidence) (ear pinna [2]; 5%): 1
Ear: Necrosis, epidermis, multifocal, Minimal (incidence) (ear pinna [2]; 5%): 0
microscopic observations in the kidney or the spleen (kidney, spleen): No PFPeA, PFHxA, or PFHpA-related microscopic observations
urine PFAS concentration [3]: 1200 µg/mL
serum ALKP (B6C3F1 mice; 1.25–5%, linear regression p < 0.05, not significant via ANOVA): significant linear regression increase
serum glucose, increase compared to vehicle control (B6C3F1 mice; 5%): 30%
serum urea nitrogen (BUN), decrease (B6C3F1 mice; 5%): 30%
serum alanine aminotransferase (ALT) (B6C3F1 mice; any concentration, data not shown): No change
skin PPARα gene expression (ear pinna [4]; 1.25–5%): no significant decrease
skin Pparδ gene expression (ear pinna [4]; 1.25–5%): no changes
skin Flg gene expression (ear pinna [4]; 2.5%): increased
skin Krt10 gene expression (ear pinna [4]; 2.5%): increased
skin Pparγ gene expression (ear pinna [4]; 2.5%): decreased
skin Flg gene expression (ear pinna [4]; 5%): increased
skin Krt10 gene expression (ear pinna [4]; 5%): increased
skin Lor gene expression (ear pinna [4]; 5%): increased
skin Pparγ gene expression (ear pinna [4]; 5%): decreased
skin S100a8 gene expression, increase (ear pinna [4]; 5%): 6.7 fold
skin Serpine1 gene expression, increase (ear pinna [4]; 5%): 1.7 fold
skin Tslp gene expression, increase (ear pinna [4]; 5%): 5.1 fold

— PMC9989852 (Food and chemical toxicology : an international journal …, 2022)
